Diaphorase inh – counter-screen for diaphorase-based assays: diaphorase inhibitors and chemical oxidizers. diaphorase resazurin-to-resorufin fluorescence, NADH, 16 min; bacterial (C. kluyveri) enzyme, not human. inhibition, % at 20 µM. 0.69% of 190,000 active. AID 1217;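 active = primary screen inhibition at 20 µM above a set limit, cut at about 50% in these data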
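Test system: diaphorase enzyme from Clostridium kluyveri; amount: diaphorase at 0.14 U/mL in enzyme working solution; detection: fluorescence of resorufin formed from resazurin, Ex 544/Em 590 nm; times: reaction incubation of 16 min at room temperature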
G6PDH CS – L. mesenteroides G6PDH inhibition counter-screen; Purified L. mesenteroides G6PDH, diaphorase/resazurin coupled fluorescence, 45 min; inhibition, % at 5 µM; 0.12% of 200,000 active; AID 1020; in the data active = inhibition above about 50%
PMI act satM6P – increases human PMI activity with near-saturating mannose 6-phosphate; 0.34% of 190,000 active; P34949; activation factor at 20 µM; coupled PMI enzyme assay, resazurin fluorescence, 20 min; hits give high values; 1 = untreated enzyme, 0 = substrate-free blank;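 active = activation factor of 2 or more at 20 µM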
Target sequence (P34949 whole entry, looked up): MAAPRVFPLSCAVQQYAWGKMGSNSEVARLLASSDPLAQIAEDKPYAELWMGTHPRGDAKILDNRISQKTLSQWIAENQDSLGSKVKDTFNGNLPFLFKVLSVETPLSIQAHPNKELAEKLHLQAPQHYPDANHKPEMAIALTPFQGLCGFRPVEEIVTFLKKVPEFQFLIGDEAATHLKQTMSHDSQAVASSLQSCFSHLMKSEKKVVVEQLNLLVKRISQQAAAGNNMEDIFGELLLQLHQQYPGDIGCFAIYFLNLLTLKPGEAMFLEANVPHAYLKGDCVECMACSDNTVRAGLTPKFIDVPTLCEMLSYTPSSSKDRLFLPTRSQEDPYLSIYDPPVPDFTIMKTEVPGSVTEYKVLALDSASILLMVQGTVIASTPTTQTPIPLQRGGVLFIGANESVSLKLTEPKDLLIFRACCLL
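assay system = human phosphomannose isomerase with PGI, G6PDH, diaphorase coupling enzymes | quantity = 15 ng/mL PMI | incubation = enzyme reaction with compound 20 min at room temperature | medium = HEPES pH 7.4 buffer with MgCl2 and Tween-20 | compound dosing = one concentration, 20 µM, in 1% DMSO | measured by = Diaphorase-driven resazurin-to-resorufin fluorescence, excitation 544, emission 590 nm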
ROMK mod – modulators of human ROMK potassium channel | P48048 | Tet-inducible ROMK, thallium flux fluorescence; actives lie on both sides | B-score at 10 µM | 2% of 130,000 active;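 active = signal ratio slope over the read window, or its plate-corrected B-score, at least 3 SD from the plate mean, either direction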;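 also: B-score of the F/F0 ratio slope over 7 to 12 s after thallium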
Diaphorase act – diaphorase activation or chemical reduction counter-screen; Diaphorase/resazurin coupled assay, resorufin fluorescence, 16 min; hits give high values; 1 = vehicle wells, 0 = NADH-free wells; activation factor at 20 µM; 0.005% of 190,000 active; AID 1229;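 active = diaphorase activity raised at least twofold by the compound at 20 µM; inactive = activation factor below 2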
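Test system: Clostridium kluyveri diaphorase, purified enzyme; input: enzyme 0.07 U/mL final; buffer or medium: 50 mM HEPES pH 7.4 with 4.542 mM MgCl2, 0.005% Tween 20; also added: 0.114 mM NADH and 0.1 mM resazurin, final amounts; schedule: 16 min enzyme reaction, ambient temperature; technique: fluorescence of resorufin, 544 nm excitation, 590 nm emission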
PMI act – increases human mannose-6-phosphate isomerase activity; AID 1214; 0.005% of 190,000 active; P34949; activation factor at 20 µM; purified human PMI, coupled resazurin fluorescence, 20 min; hits give high values; 1 = vehicle control, 0 substrate-free wells;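 active = activation factor of 2 or more at 20 µM, relative to plate controls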
A number is an active result; 0 = inactive; - = not tested or not shown. Hits are enriched below; roughly 2.2% of the tested compounds scored in any of these assays.

SMILES	Diaphorase inh	G6PDH CS	PMI act satM6P	ROMK mod	Diaphorase act	PMI act
CNc1ccc(Br)cc(C(=O)/C=C/c2ccc3c(c2)OCO3)c1=O	57	0	0	-	0	0
Cc1cc(C(=O)Nc2sc3c(c2C#N)CCCC3)no1	0	0	0	3.65	0	0
O=C(COc1ccccc1/C=C1\SC(=O)NC1=O)Nc1ccccc1	0	0	0	-3.2	0	0
COC(=O)C1=C(C)N(CCCC(=O)O)C(=O)NC1c1cc2c(cc1[N+](=O)[O-])OCO2 (centres undefined)	0	0	0	0	0	0
O=C(Nn1c(-c2ccncc2)nc2ccccc2c1=O)c1ccc([N+](=O)[O-])cc1Cl	0	0	0	0	0	0
CC(C)C(=O)NCc1cc(-c2ccccc2)no1	0	0	0	0	0	0
Cc1ccc(OCC(=O)Nc2ccc(O)c(-c3nc4ccccc4o3)c2)cc1	0	0	0	-	0	0
N=c1c(S(=O)(=O)c2ccccc2)cc2c(=O)n3ccccc3nc2n1Cc1ccco1	51	0	0	0	0	0
O=C(OCn1nnc2ccccc2c1=O)C1COc2ccccc2O1 (centres undefined)	0	0	0	-	0	0
O=C(N/C(=C/c1cccs1)C(=O)N1CCOCC1)c1ccccc1	0	0	0	0	0	0
Cc1cc(N=Cc2c(O)ccc3cc(Br)ccc23)no1	64.5	0	0	0	0	0
Cc1ccc([N+](=O)[O-])cc1-c1[nH]c(-c2ccc(O)c(O)c2)nc1-c1ccccc1	63.6	0	0	0	0	0
c1cnc2c(c1)ccc1cccnc12	0	52.7	0	0	0	0
CC(=O)c1nnn(-c2ccc([N+](=O)[O-])cc2C)c1C	0	0	0	-	0	0
O=C(c1ccccc1F)N1CCN(c2cnn(-c3cccc(Cl)c3)c(=O)c2Cl)CC1	0	0	0	0	0	0
COc1ccc(S(=O)(=O)N/N=c2\oc3c(OC)cccc3cc2S(=O)(=O)c2ccc(C)cc2)cc1OC	0	0	0	0	0	0
CCc1[nH]c(=S)c(C#N)c2c1CCCC2	0	0	2.2	0	0	0
COc1cc(C)ccc1N(CCCN1C(=O)c2cccc3cccc(c23)C1=O)C(=O)c1cccs1	72.0	0	0	-	0	0
CC(C)c1ccc(OCC(O)CN2CCN(c3ccccc3)CC2)cc1 (centres undefined)	0	0	0	-2.8	0	0
C=CCSC1=NC(=O)/C(=C/c2cccs2)S1	0	0	0	-5.7	0	0
COc1ccc(N(CCCN2C(=O)c3cccc4cccc(c34)C2=O)C(=O)c2cccs2)cc1	66.6	0	0	0	0	0
O=[N+]([O-])c1ccccc1NC(=S)N/N=C/c1ccc(O)c(O)c1	72.1	0	0	0	0	0
O=C(CSc1nnc(CCCN2C(=O)c3cccc4cccc(c34)C2=O)n1-c1ccccc1)N1CCCCC1	71.7	0	0	-	0	0
COc1ccc(/C=N/NC(=O)C(=O)/C=C2\NC3(CCCC3)Cc3ccccc32)cc1	0	0	0	0	0	0
CCN1CCN(c2ccc(NC(=O)CCc3c(C)nc4c(-c5ccc(F)cc5)c(C)nn4c3C)cc2)CC1	0	0	0	0	0	0
SMILES	Diaphorase inh	G6PDH CS	PMI act satM6P	ROMK mod	Diaphorase act	PMI act
Oc1c(CN2CCOCC2)cc(COCc2ccccc2)c2cccnc12	53	0	0	-	0	0
O=C1CCCC(=O)C1=Cc1c[nH]c2ccccc12	0	0	0	-4.12	0	0
Cc1[nH][nH]c(=O)c1C(c1c(C)[nH][nH]c1=O)c1cn(Cc2cccc3ccccc23)c2ccccc12	0	0	0	-2.7	0	0
Cc1ccc(S(=O)(=O)N/N=C\c2cc([N+](=O)[O-])ccc2Cl)cc1	0	0	2	-	0	0
N#C/C(=C/c1ccc(-c2cc(C(=O)O)cc(C(=O)O)c2)o1)c1nc2ccccc2s1	61	0	0	0	0	0
Cn1nc(C(F)(F)F)c2cc(C(=O)Nc3ccc(C(F)(F)F)cc3)sc21	-	-	-	0	-	-
S=c1cnc2ccccc2[nH]1	0	0	2.1	0	0	0
COc1cc(C)ccc1OCCOCCOc1ccccc1[N+](=O)[O-]	0	0	0	-	0	0
CCOC(=O)c1cc2c(=O)n3ccccc3nc2n(Cc2ccco2)c1=NC(=O)c1ccccc1OC	80	0	0	0	0	0
O=C(/C=C/c1c(Cl)nc2ccccn12)Nc1ccc(F)cc1	0	0	0	0	0	0
CCN(CC)S(=O)(=O)c1ccc(C(=O)NC(C)(C)C)cc1	0	0	0	0	0	0
CN1CCN(C2=C(Cl)C(=O)C(c3cnc(N4CCCCC4)s3)=C(Cl)C2=O)CC1	64	51	0	0	0	0
Cn1cc(CNC(=O)c2cc(-c3ccccc3)nc3ccc(Br)cc23)cn1	0	0	0	0	0	0
C=CS(=O)(=O)c1sc(Cl)c(N2CCOCC2)c1[N+](=O)[O-]	0	0	0	-8.57	0	0
COc1ccc(/C=N/NC(=O)c2cc(O)c(O)c(O)c2)cc1Cn1cc([N+](=O)[O-])cn1	66	0	0	0	0	0
Cc1c(N=C2C=CC(=O)c3ccccc32)c(=O)n(-c2ccccc2)n1C	58.1	0	0	0	0	0
COc1cc2cc(CN(CCc3ccccc3C)C(=S)NCCCN(C)C)c(=O)[nH]c2cc1OC	0	0	0	0	0	0
NC(=O)c1ccsc1NC(=O)COC(=O)Cc1ccsc1	0	0	0	0	0	0
O=C(Nc1nccs1)c1ccc2c(=O)n3c(nc2c1)CCCCC3	0	0	0	-	0	0
O=C(O)CCNc1cc2ccccc2cc1C(=O)O	64.7	0	0	-	0	0
CN1CCc2cccc3c2[C@@H]1Cc1ccc(O)c(O)c1-3	69.0	0	0	-	0	0
O=C(COC(=O)c1cccs1)Nc1ccccc1[N+](=O)[O-]	0	0	0	0	0	0
COc1cc2nc(=S)n(CCCN3CCOCC3)c(N)c2cc1OC	0	0	0	0	0	0
O=C(CNc1ccc2ccccc2c1)N/N=C/c1cc2ccccc2nc1Cl	52.4	0	0	-	0	0
Cc1cc(NCCCn2ccnc2)n2nc(C)c(-c3ccccc3)c2n1	0	0	0	-	0	0
O=[N+]([O-])c1cc(S(=O)(=O)N2CCCC2)ccc1O	0	0	0	0	0	0
COc1ccc(N2CSC3=C(C#N)C(c4cc(OC)c(OC)cc4OC)CC(=O)N3C2)c(OC)c1 (centres undefined)	66	0	0	-	0	0
Cc1ccc(N/N=C/c2ccc(N3CCOCC3)cc2)cc1C	0	0	2	-	0	0
COc1ccc(-c2nn(-c3ccccc3)cc2/C=C/C(=O)N2CCN(c3ccccn3)CC2)cc1	0	0	0	0	0	0

High-throughput results (PubChem BioAssay)
